Source: PubChem (Johns Hopkins Ion Channel Center)
The list is not random: actives were taken first. Their share in the collection is about 3.7%.
KCNQ1 pot: potentiators or activators of KCNQ1 channel, primary screen, cell-based, thallium flux, high-throughput. Potassium voltage-gated channel subfamily KQT member 1 (Homo sapiens), P51787. CHO-K1 KCNQ1, thallium flux FluxOR fluorescence; stronger effect = higher value. B-score at 10 µM. actives 0.35% (n = 310,000);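 active = fluorescence ratio B-score, a plate-corrected score, at least three library SD, with initial intensity B-score within 5 SD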
Target sequence (P51787 whole entry, looked up): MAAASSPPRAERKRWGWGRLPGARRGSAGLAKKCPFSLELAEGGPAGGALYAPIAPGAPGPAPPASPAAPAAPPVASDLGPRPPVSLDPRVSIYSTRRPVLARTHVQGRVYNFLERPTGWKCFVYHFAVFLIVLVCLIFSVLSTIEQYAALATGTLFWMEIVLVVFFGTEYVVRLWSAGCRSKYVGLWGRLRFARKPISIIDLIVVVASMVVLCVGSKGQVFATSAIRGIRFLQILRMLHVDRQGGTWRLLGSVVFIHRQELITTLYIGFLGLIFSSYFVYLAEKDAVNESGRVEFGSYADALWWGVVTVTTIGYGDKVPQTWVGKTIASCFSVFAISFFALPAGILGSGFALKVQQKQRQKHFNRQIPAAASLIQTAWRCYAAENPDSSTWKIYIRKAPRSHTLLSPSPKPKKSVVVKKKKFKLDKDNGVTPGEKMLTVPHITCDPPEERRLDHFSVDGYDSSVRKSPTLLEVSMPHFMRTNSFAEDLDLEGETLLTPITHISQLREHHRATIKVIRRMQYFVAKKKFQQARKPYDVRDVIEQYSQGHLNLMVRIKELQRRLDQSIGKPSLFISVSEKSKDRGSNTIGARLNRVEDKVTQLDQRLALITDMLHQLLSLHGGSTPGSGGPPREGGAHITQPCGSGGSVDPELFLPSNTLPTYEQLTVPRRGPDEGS
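Assay system: CHO-K1 cells stably expressing KCNQ1. Medium: assay buffer for compound exposure, DMSO matched across wells. Timing: 37 °C overnight plating, 90-min dark dye load, 20-min compound pretreatment. Signal: kinetic FluxOR fluorescence, 10 s baseline plus 110 s post-stimulus.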
KCNQ1 inh: inhibitors of human KCNQ1 channel, primary screen, cell-based, thallium flux, high-throughput; CHO-K1 KCNQ1, FluxOR thallium flux fluorescence; stronger effect = higher value; B-score at 10 µM; actives 1.3% (n = 310,000);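 active = compounds whose thallium flux B-score, printed positive for inhibition, exceeds three library SD while starting fluorescence stays within three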;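 also: channel opened by potassium depolarization with thallium stimulus after 20 min compound exposure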
KCNK9 block: KCNK9 potassium channel inhibitors, primary screen, HEK293 cells, thallium flux; Potassium channel subfamily K member 9 (Homo sapiens), Q9NPC2; FluxOR thallium flux fluorescence; stronger effect = lower value; B-score at 10 µM; actives 1.2% (n = 310,000);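 active = ratio B-score over 3 SD below the library mean, with starting fluorescence within 5 SD of its mean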;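 also: negative B-score means less thallium flux so channel inhibition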
hERG rescue: hERG rescue from dofetilide block, primary screen, cell-based, CHO-hERG, FluxOR thallium flux, dofetilide IC70 | Voltage-gated inwardly rectifying potassium channel KCNH2 (Homo sapiens), Q12809 | dofetilide IC70 present | activation (rescue from dofetilide block), less the hit threshold, % at 10 µM | actives 0.51% (n = 310,000) | AID 1511, 2009;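 active = activation above the mean of controls blocked by dofetilide plus 5 SD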;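 also: thallium influx through hERG after potassium depolarization seen as dye fluorescence rise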
Kir21 inh: inhibitors of mouse Kir2.1 inward-rectifier potassium channel; Inward rectifier potassium channel 2 (Mus musculus), P35561; HEK293-Kir2.1, FluxOR thallium flux fluorescence; stronger effect = lower value; B-score at 10 µM; actives 0.85% (n = 310,000);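 active = fluorescence ratio B-score at or below minus 3 SD of library scores, with starting-brightness B-score within 2 SD, cut at about -4.2 in these data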;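 also: channel flux triggered by added potassium and thallium sulfate stimulus; B-score of peak minus minimum fluorescence over baseline after thallium stimulus; more negative B-score means stronger Kir2.1 block with less thallium influx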
KCNK3 inh: human KCNK3 channel inhibitors, primary screen, CHO cells, FluxOR thallium flux, B-score | Potassium channel subfamily K member 3 (Homo sapiens), O14649 | FluxOR fluorescence; stronger effect = lower value | B-score at 10 µM | actives 0.84% (n = 340,000) | AID 602410, 2012;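 active = B-score under library mean minus 4 SD, starting fluorescence ratio at most library mean plus 5 SD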;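 also: more negative B-score means stronger inhibition of thallium flux through KCNK3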
KCNK9 inh conf: KCNK9 potassium channel inhibitors, confirmation, HEK293 cells, thallium flux, duplicate | shares compounds with KCNK9 block | FluxOR thallium flux fluorescence | inhibition, % at 10 µM | actives 43% (n = 4,900) | AID 492992, 2010;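 active = thallium signal inhibited by more than 5 SD of the compound-free buffer control wells, on both duplicate plates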;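 also: 0% = assay buffer control wells without compound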
Kir2-1 spec: mouse Kir2.1 channel inhibition, confirmation, selectivity assay for KCNK9 modulator project, cell-based, HEK293, thallium flux | AID 492993, 2010 | actives 4% (n = 4,900) | shares compounds with KCNK9 block | Kir2.1 cells, FluxOR thallium flux fluorescence | inhibition, % at 10 µM;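 active = thallium signal drop more than 5 SD beyond the mean of the no-compound control wells, seen in both duplicate plates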;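 also: signal is fluorescence rise after thallium addition divided by baseline fluorescence; plate controls were assay buffer only for no effect and full block by chlorpromazine control for full effect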
HEK293 Tl ctr: thallium flux in non-induced HEK293 cells, confirmation, counter-screen for KCNK9 inhibitor project, cell-based, second counter screen, non-induced KCNK9-HEK293; shares compounds with KCNK9 block; FluxOR thallium flux; inhibition, % at 10 µM; actives 40% (n = 4,900); AID 492997, 2010;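 active = thallium signal drop beyond 5 SD of the untreated control mean, on both duplicate plates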;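 also: plate controls were buffer only IC0 wells for no effect and SID17386958 at its maximal inhibitory level for full effect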
* hit, by the source's call.

How did Cc1nn(-c2ccccc2)c(Cl)c1/C=N/NC(=O)c1ccco1 do in these assays?
KCNQ1 pot: inactive; KCNQ1 inh: inactive; KCNK9 block: -8.65*; hERG rescue: -3.9; Kir21 inh: -0.33; KCNK3 inh: inactive; KCNK9 inh conf: 49.5%*; Kir2-1 spec: inactive; HEK293 Tl ctr: 27.5%*

Results for O=C(NC1CCCCC1)c1sc(N2CCOCC2)nc1-c1ccccc1 ?
KCNQ1 pot: inactive; KCNQ1 inh: inactive; KCNK9 block: inactive; hERG rescue: -1.8; Kir21 inh: 1.6; KCNK3 inh: inactive

Results for COC(=O)C1=C(N)Oc2cc(C)n(Cc3ccco3)c(=O)c2C1c1cccc(Cl)c1 (centres undefined) ?
KCNQ1 pot: inactive; KCNQ1 inh: inactive; KCNK9 block: -13.5*; hERG rescue: -3.9; Kir21 inh: -0.17; KCNK3 inh: inactive; KCNK9 inh conf: 46.5%*; Kir2-1 spec: inactive; HEK293 Tl ctr: 45.0%*

How did CC(C)C(=O)NC(c1ccc(Cl)cc1Cl)c1ccc2cccnc2c1O (centres undefined) do in these assays?
KCNQ1 pot: inactive; KCNQ1 inh: inactive; KCNK9 block: inactive; hERG rescue: -7.9; Kir21 inh: -0.18; KCNK3 inh: inactive; KCNK9 inh conf: inactive; Kir2-1 spec: inactive; HEK293 Tl ctr: 28.5%*

Results for COc1ccc(C(=O)/C=C(\C)NCc2ccc3c(c2)OCO3)cc1 ?
KCNQ1 pot: inactive; KCNQ1 inh: inactive; KCNK9 block: inactive; hERG rescue: -6.9; Kir21 inh: -0.04; KCNK3 inh: inactive; KCNK9 inh conf: inactive; Kir2-1 spec: inactive; HEK293 Tl ctr: inactive

How did C=C(C)CN(CC)c1nc(N)c(C#N)c(CC#N)c1C#N do in these assays?
KCNQ1 pot: inactive; KCNQ1 inh: inactive; KCNK9 block: inactive; hERG rescue: -15.3; Kir21 inh: 1.34; KCNK3 inh: inactive

What do the screens show for `COc1ccc(CCNC(=O)C(=O)NCC2OCCN2S(=O)(=O)c2ccccc2)cc1` (centres undefined)?
KCNQ1 pot: inactive; KCNQ1 inh: inactive; KCNK9 block: inactive; hERG rescue: -12.4; Kir21 inh: 0.84; KCNK3 inh: inactive

What do the screens show for `O=C(C1CCCC1)N1CCCC(Nc2ccc(F)cc2)C1` (centres undefined)?
KCNQ1 pot: inactive; KCNQ1 inh: inactive; KCNK9 block: inactive; hERG rescue: -10.8; Kir21 inh: -0.02; KCNK3 inh: inactive

What do the screens show for `CC1CCCCN1C(=O)COC(=O)C1CCN(S(=O)(=O)c2ccc3c(c2)OCCO3)CC1` (centres undefined)?
KCNQ1 pot: inactive; KCNQ1 inh: inactive; KCNK9 block: inactive; hERG rescue: -13.4; Kir21 inh: 0.26; KCNK3 inh: inactive

Results for COc1ccccc1S(=O)(=O)Cc1ccc(C(=O)NCc2ccccc2)o1 ?
KCNQ1 pot: inactive; KCNQ1 inh: inactive; KCNK9 block: inactive; hERG rescue: -12.5; Kir21 inh: -0.01; KCNK3 inh: inactive

How did O=C1CCC(=O)N1CC(=O)N1CCCc2ccccc21 do in these assays?
KCNQ1 pot: inactive; KCNQ1 inh: inactive; KCNK9 block: inactive; hERG rescue: -4.9; Kir21 inh: -1.04; KCNK3 inh: inactive

Results for Cn1c(COc2ccccc2)nnc1SCC(=O)NC1CCCC1 ?
KCNQ1 pot: inactive; KCNQ1 inh: inactive; KCNK9 block: inactive; hERG rescue: -5.5; Kir21 inh: -0.54; KCNK3 inh: inactive

Results for Cc1cc(C)cc(NC(=O)N2CCN(C/C=C/c3ccccc3)CC2)c1 ?
KCNQ1 pot: inactive; KCNQ1 inh: inactive; KCNK9 block: inactive; hERG rescue: -4.5; Kir21 inh: -3.92; KCNK3 inh: inactive

How did N#C/C(=C\c1ccccc1Br)C(=O)NC1CC1 do in these assays?
KCNQ1 pot: inactive; KCNQ1 inh: inactive; KCNK9 block: inactive; hERG rescue: -19.4; Kir21 inh: -0.38; KCNK3 inh: inactive

Results for CCCCn1c(SCc2nc(N)nc(Nc3ccccc3C)n2)nc2ccccc2c1=O ?
KCNQ1 pot: inactive; KCNQ1 inh: inactive; KCNK9 block: -9.46*; hERG rescue: -3.9; Kir21 inh: 1.21; KCNK3 inh: inactive; KCNK9 inh conf: 39.5%*; Kir2-1 spec: inactive; HEK293 Tl ctr: inactive

How did Cc1ccccc1-n1c(Cc2cccs2)n[nH]c1=S do in these assays?
KCNQ1 pot: inactive; KCNQ1 inh: inactive; KCNK9 block: inactive; hERG rescue: -12.2; Kir21 inh: -0.53; KCNK3 inh: inactive

How did Cc1ccc(-c2noc(CSc3nnc(Cc4ccccc4)n3-c3cccc(C)c3)n2)cc1 do in these assays?
KCNQ1 pot: inactive; KCNQ1 inh: inactive; KCNK9 block: -9.86*; hERG rescue: -14.4; Kir21 inh: -0.48; KCNK3 inh: inactive; KCNK9 inh conf: inactive; Kir2-1 spec: inactive; HEK293 Tl ctr: 30.0%*

How did COc1ccc(OC)c(CN2CCCC(C(=O)c3ccccc3SC)C2)c1 (centres undefined) do in these assays?
KCNQ1 pot: inactive; KCNQ1 inh: inactive; KCNK9 block: inactive; hERG rescue: -13.3; Kir21 inh: -1.7; KCNK3 inh: inactive; KCNK9 inh conf: inactive; Kir2-1 spec: inactive; HEK293 Tl ctr: inactive

What do the screens show for `COc1cccc(C2c3[nH]c4ccccc4c3CCN2Cc2cccn2-c2ncccn2)c1` (centres undefined)?
KCNQ1 pot: inactive; KCNQ1 inh: inactive; KCNK9 block: -8.29*; hERG rescue: -21.2; Kir21 inh: 1.4; KCNK3 inh: inactive; KCNK9 inh conf: 40.5%*; Kir2-1 spec: inactive; HEK293 Tl ctr: 47.5%*

What do the screens show for `O=C(CN1CCN(c2cccc(Cl)c2)CC1)NC1CCCc2ccccc21` (centres undefined)?
KCNQ1 pot: inactive; KCNQ1 inh: inactive; KCNK9 block: inactive; hERG rescue: -14.4; Kir21 inh: -1.77; KCNK3 inh: inactive; KCNK9 inh conf: inactive; Kir2-1 spec: inactive; HEK293 Tl ctr: inactive
